# Measurements as given in ChEMBL document CHEMBL4680079, “Discovery of a Quinoline-4-carboxamide Derivative with a Novel Mechanism of Action, Multistage Antimalarial Activity, and Potent in Vivo Efficacy” (J Med Chem, 2016).
# Tests used:
# [1] = Intrinsic clearance in CD1 mouse liver microsomes at 0.5 uM in presence of NADPH incubated upto 30 mins by UPLC-MS/MS analysis; type: ADME, Microsome; settings: 0.5 h
# Outline: (§1)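 Compound at 0.5 μM incubated with female CD1 mouse, male Sprague-Dawley rat or pooled human liver microsomes (0.5 mg/mL, 50 mM potassium phosphate, pH 7.4). Reaction started with excess NADPH. Samples taken at 0-30 min, quenched in acetonitrile, analysed by UPLC-MS/MS. Verapamil used as control, single time course.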
# [2] = Permeability of the compound at 10 uM incubated for 5 hrs by UPLC-MS/MS analysis based PAMPA method; type: ADME; settings: read-out: permeability
# Outline: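 PAMPA run on a lipid-oil-lipid tri-layer filter at pH 7.4. Compound at 10 μM in PBS (DMSO ≤5%) in donor wells, PBS in acceptor wells, kept 5 h at room temperature. Both compartments quantified by UPLC-MS/MS. Data accepted only when recovery exceeded 70%.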
# HepG2 = assay: Antiproliferative activity against human HepG2 cells assessed as reduction in cell viability; type: cell-based
# Plasmodium falciparum [3] = assay: Antiplasmodial activity against chloroquine-sensitive Plasmodium falciparum 3D7 infected in human red blood cells assessed as growth inhibition by SYBR Green fluorescence assay; type: functional, organism-based, RBC; settings: 3D7, Erythrocyte
# Outline: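 P. falciparum 3D7 grown in 5% human red cells in RPMI 1640 (pH 7.3) with 0.5% Albumax II, hypoxanthine and gentamicin at 37°C under 1% O₂/3% CO₂. Growth measured by SYBR green fluorescence (ex 485/em 528 nm), with mefloquine as assay control. EC50 calculated.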
# [4] = Kinetic aqueous solubility of the compound by laser nephelometry; type: physicochemical; settings: read-out: Kinetic_solubility
# Outline: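 Kinetic solubility measured by laser nephelometry. DMSO serial dilutions diluted into water to give final 100–5 μg/mL at 1.0% DMSO. Read immediately, in triplicate aliquots.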
# Plasmodium yoelii = assay: Antiplasmodial activity against Plasmodium yoelli liver stage forms; type: functional, organism-based
# Plasmodium falciparum [5] = assay: Antiplasmodial activity against drug resistant Plasmodium falciparum 7G8 by [3H]hypoxanthine incorporation assay; type: functional, organism-based
# Outline: (§2)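 Strains (K1, W2, 7G8, TM90C2A, D6, V1/S resistant; NF54 sensitive) cultured by the Trager and Jensen method; EC50 determined in vitro from [3H]hypoxanthine incorporation.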
# [6] = Hepatic extraction in rat during hepatic portal vein study; type: ADME; settings: read-out: ERH
# Plasmodium berghei [7] = assay: Antiplasmodial activity against Plasmodium berghei ANKA infected in NMRI mouse assessed as survival days at 30 mg/kg, po QD for 4 days; type: functional; settings: time 4 day
# [8] = molecular target: Voltage-gated inwardly rectifying potassium channel KCNH2 (Homo sapiens, UniProt Q12809); assay: Inhibition of human ERG by IonWorks patch-clamp electrophysiology method
# Outline: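 hERG K⁺ channel inhibition measured by IonWorks patch-clamp electrophysiology. Eight-point concentration-response curves made from 3-fold serial dilutions down from the maximum final assay concentration. Each curve generated on 2 occasions.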
# Plasmodium falciparum [9] = assay: Antiplasmodial activity against drug resistant Plasmodium falciparum TM90C2A by [3H]hypoxanthine incorporation assay; type: functional, organism-based; outline: as §2
# Plasmodium falciparum [10] = assay: Antiplasmodial activity against drug resistant Plasmodium falciparum […] [3H]hypoxanthine incorporation assay; type: functional, organism-based; outline: as §2
# [11] = Protein binding in CD1 mouse plasma measured after 5 hr by UPLC-MS/MS analysis based equilibrium dialysis method; type: ADME, cell-free; settings: mouse, 5 h
# Outline: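 Equilibrium dialysis of female CD1 mouse plasma spiked at 10 μg/mL (12-14 kDa membrane) against isotonic buffer for 5 h at ~37°C with shaking. Unbound fraction taken as the buffer/plasma peak-area ratio by UPLC-MS/MS. n=6 replicates, run in triplicate.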
# Plasmodium berghei [12] = assay: Antiplasmodial activity against Plasmodium berghei ANKA infected in NMRI mouse assessed as survival days at 3 mg/kg, po QD for 4 days; type: functional; settings: time 4 day
# [13] = Volume of distribution at steady state in NMRI mouse at 3 mg/kg, iv administered as bolus dose by UPLC-MS/MS analysis; type: ADME, organism-based; settings: in vivo, read-out: Vdss
# Outline: (§3)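 Intravenous bolus solution, 3 mg free base/kg (5 mL/kg; 10% DMSO, 90% saline), given to female NMRI mice (n=3). Compound level in blood determined by UPLC-MS/MS. PK parameters derived from the blood concentration-time curve.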
# Plasmodium berghei [14] = assay: Antiplasmodial activity against Plasmodium berghei ANKA infected in NMRI mouse assessed as reduction in parasitemia at 30 mg/kg, po QD for 4 days; type: functional; set-up: scale not given: the % may be the effect or the level left; settings: time 4 day
# Outline: (§4)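 Female NMRI mice (n=3 per group, randomized, not blinded) infected with GFP-transfected P. berghei ANKA. Oral dosing once daily for 4 days in 10% DMSO/40% PEG400/50% water or HPMC suspension vehicle. Parasitaemia measured by flow cytometry on blood collected 96 h after infection. Mice watched for toxicity over 4 h post-dose each day.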
# [15] = Intrinsic clearance in Sprague-Dawley rat liver microsomes at 0.5 uM in presence of NADPH incubated upto 30 mins by UPLC-MS/MS analysis; type: ADME, Microsome; settings: 0.5 h; outline: as §1
# [16] = Intrinsic clearance in rat hepatocytes; type: ADME, cell-based, Hepatocyte
# [17] = Clearance in NMRI mouse blood at 3 mg/kg, iv administered as bolus dose by UPLC-MS/MS analysis; type: ADME, organism-based; outline: as §3
# Plasmodium falciparum [18] = assay: Antiplasmodial activity against drug resistant Plasmodium falciparum D6 by [3H]hypoxanthine incorporation assay; type: functional, organism-based; outline: as §2
# [19] = AUC in NMRI mouse at 10 mg/kg, po administered as gavage by UPLC-MS/MS analysis; type: ADME, organism-based; set-up: dose 10 mg/kg; settings: in vivo
# Outline: (§5)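 Female NMRI mice (n=3) dosed by oral gavage as a solution at 10 mg free base/kg (10 mL/kg; vehicle 5 or 10% DMSO, 40% PEG400). Blood levels measured by UPLC-MS/MS. Parameters derived from the blood concentration-time curve.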
# [20] = Cmax in NMRI mouse at 10 mg/kg, po administered as gavage by UPLC-MS/MS analysis; type: ADME, organism-based; set-up: route oral, dose 10 mg/kg; settings: in vivo; outline: as §5
# Plasmodium falciparum [21] = assay: Antiplasmodial activity against drug resistant Plasmodium falciparum V1/S by [3H]hypoxanthine incorporation assay; type: functional, organism-based; outline: as §2
# [22] = Oral bioavailability in NMRI mouse at 10 mg/kg administered via gavage by UPLC-MS/MS analysis; type: ADME, organism-based; settings: in vivo; outline: as §5
# Plasmodium berghei [23] = assay: Antiplasmodial activity against Plasmodium berghei ookinete form assessed as growth inhibition incubated for 22 hrs by GFP-based fluorescence microscopic analysis; type: functional, organism-based
# Plasmodium berghei [24] = assay: Antiplasmodial activity against GFP-transfected Plasmodium berghei ANKA infected in NMRI mouse assessed as reduction in parasitemia by measuring effective dose administered once daily oral dose for 4 days; type: functional; settings: 96 h, time 4 day; outline: as §4
# MRC5 = assay: Antiproliferative activity against human MRC5 cells assessed as reduction in cell viability after 68 hrs by resazurin dye based fluorescence assay; settings: MRC5, 68 h
# Outline: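 MRC-5 fibroblasts plated overnight as monolayers, exposed to compound pre-diluted in MEM for 68 h. Resazurin then added (final 50 μM) for 3 h, fluorescence read at ex 528/em 590 nm. Signal converted to % inhibition against high- and no-inhibition controls. Plates accepted at Z' > 0.5.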
# Plasmodium berghei [25] = assay: Antiplasmodial activity against Plasmodium berghei ANKA infected in NMRI mouse assessed as reduction in parasitemia at 10 mg/kg, po QD for 4 days; type: functional; set-up: scale not given: the % may be the effect or the level left; settings: time 4 day; outline: as §4
# Plasmodium berghei [26] = assay: Antiplasmodial activity against Plasmodium berghei infected in NMRI mouse assessed as reduction in parasitemia at 3 mg/kg, po QD for 4 days; type: functional; set-up: scale not given: the % may be the effect or the level left; settings: time 4 day; outline: as §4
# Plasmodium falciparum [27] = assay: Antiplasmodial activity against drug resistant Plasmodium falciparum K1 by [3H]hypoxanthine incorporation assay; type: functional, organism-based; outline: as §2
# [28] = Tmax in NMRI mouse at 10 mg/kg, po administered as gavage by UPLC-MS/MS analysis; type: ADME, organism-based; settings: in vivo; outline: as §5
# Plasmodium berghei [29] = assay: Antiplasmodial activity against Plasmodium berghei ANKA infected in NMRI mouse assessed as reduction in parasitemia at 1 mg/kg, po QD for 4 days; type: functional; set-up: scale not given: the % may be the effect or the level left; settings: time 4 day; outline: as §4
# [30] = Half-life in NMRI mouse at 3 mg/kg, iv administered as bolus dose by UPLC-MS/MS analysis; type: ADME, organism-based; settings: in vivo; outline: as §3
# Plasmodium berghei [31] = assay: Antiplasmodial activity against Plasmodium berghei ANKA infected in NMRI mouse assessed as survival days at 10 mg/kg, po QD for 4 days; type: functional; settings: time 4 day
# [32] = Intrinsic clearance in human liver microsomes at 0.5 uM in presence of NADPH incubated upto 30 mins by UPLC-MS/MS analysis; type: ADME, Microsome; settings: 0.5 h; outline: as §1
# Plasmodium berghei [33] = assay: Antiplasmodial activity against Plasmodium berghei ANKA infected in NMRI mouse assessed as survival days at 1 mg/kg, po QD for 4 days; type: functional; settings: time 4 day
# Plasmodium falciparum [34] = assay: Antiplasmodial activity against late stage (IV/V) Plasmodium falciparum NF54 gametocytes transfected with GFP-LUC assessed as growth inhibition incubated for 72 hrs by mitotracker Red-CMXROS dye based fluorescence microscopic analysis; type: functional, organism-based; settings: NF54, 72 h
# Outline: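 NF54 pfs16-LUC-GFP stage IV–V gametocytes (10% parasitaemia, 0.1% haematocrit) exposed to compound in 0.4% DMSO, three concentrations per log, for 72 h at 37°C under 5% CO2/5% O2/90% N2. MitoTracker Red CM-H2Xros then added for 16 h and viable gametocytes counted by imaging.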
# Plasmodium falciparum [35] = assay: Antiplasmodial activity against drug resistant Plasmodium falciparum W2 by [3H]hypoxanthine incorporation assay; type: functional, organism-based; outline: as §2
# Voltage-gated inwardly rectifying potassium channel KCNH2, sequence (Q12809 whole entry): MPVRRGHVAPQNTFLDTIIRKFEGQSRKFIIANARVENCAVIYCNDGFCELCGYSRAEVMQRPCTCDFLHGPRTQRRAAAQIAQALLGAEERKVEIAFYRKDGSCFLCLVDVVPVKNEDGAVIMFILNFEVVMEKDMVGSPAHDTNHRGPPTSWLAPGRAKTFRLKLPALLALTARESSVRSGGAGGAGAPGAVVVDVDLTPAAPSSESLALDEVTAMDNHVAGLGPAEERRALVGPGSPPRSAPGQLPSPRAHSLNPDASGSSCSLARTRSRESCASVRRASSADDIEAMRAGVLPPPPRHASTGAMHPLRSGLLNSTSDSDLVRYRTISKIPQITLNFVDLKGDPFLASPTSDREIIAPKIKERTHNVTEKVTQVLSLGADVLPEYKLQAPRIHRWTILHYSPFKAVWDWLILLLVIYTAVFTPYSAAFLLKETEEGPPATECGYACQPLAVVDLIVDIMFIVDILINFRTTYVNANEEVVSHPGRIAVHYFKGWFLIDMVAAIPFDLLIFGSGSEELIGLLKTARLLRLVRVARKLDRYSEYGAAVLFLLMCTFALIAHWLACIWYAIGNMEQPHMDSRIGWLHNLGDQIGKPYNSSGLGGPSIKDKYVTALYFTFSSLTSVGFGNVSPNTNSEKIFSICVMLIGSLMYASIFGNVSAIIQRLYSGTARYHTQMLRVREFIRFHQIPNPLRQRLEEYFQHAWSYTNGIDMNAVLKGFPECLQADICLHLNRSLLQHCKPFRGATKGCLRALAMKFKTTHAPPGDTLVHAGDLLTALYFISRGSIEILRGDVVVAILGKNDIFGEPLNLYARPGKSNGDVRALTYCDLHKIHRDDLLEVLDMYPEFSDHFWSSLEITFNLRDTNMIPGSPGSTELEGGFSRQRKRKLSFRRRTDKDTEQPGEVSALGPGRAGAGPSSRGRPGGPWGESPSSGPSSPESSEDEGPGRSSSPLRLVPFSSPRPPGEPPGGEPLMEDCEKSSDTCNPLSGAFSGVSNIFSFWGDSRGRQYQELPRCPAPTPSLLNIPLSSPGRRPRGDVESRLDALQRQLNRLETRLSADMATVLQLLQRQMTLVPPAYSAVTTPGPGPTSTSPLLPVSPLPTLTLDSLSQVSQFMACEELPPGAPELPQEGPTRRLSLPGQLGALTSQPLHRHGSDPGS
smiles,measurement,setting,value
CN(CCN1CCCC1)C(=O)c1cc(-c2ccc(CN3CCOCC3)cc2)nc2ccc(F)cc12,CLH,[1],< 0.5 mL/min/g
same,"Papp at 5 h, 10 µM",[2],13.7 ×10⁻⁶ cm/s
same,EC50,HepG2,> 50000 nM
same,EC50,Plasmodium falciparum [3],87 nM
same,solubility kinetic,[4],> 210 µM
O=C(NCCN1CCCC1)c1cc(NCCC2CCOCC2)nc2ccc(Cl)cc12,EC50,Plasmodium yoelii,1 nM
same,EC50,Plasmodium falciparum [5],0.7 nM
same,hepatic extraction ratio,[6],0.76
same,Survival,Plasmodium berghei [7],10 days
same,IC50,[8],> 11000 nM
same,EC50,Plasmodium falciparum [9],0.5 nM
same,CLH,[1],2 mL/min/g
same,EC50,Plasmodium falciparum [10],0.5 nM
same,PPB,[11],77%
same,Survival,Plasmodium berghei [12],6 days
same,"Papp at 5 h, 10 µM",[2],4.8 ×10⁻⁶ cm/s
same,Vd,[13],7.4 L/kg
same,Activity,Plasmodium berghei [14],99.9%
same,CLH,[15],0.8 mL/min/g
same,CLH,[16],3 mL/min/g
same,clearance,[17],34 mL/min/kg
same,EC50,Plasmodium falciparum [18],0.7 nM
same,EC50,Plasmodium falciparum [3],6 nM
same,AUC,[19],1210 ng·h/mL
same,Cmax,[20],193 ng/mL
same,EC50,Plasmodium falciparum [21],0.9 nM
same,bioavailability,[22],23%
same,EC50,Plasmodium berghei [23],14 nM
same,ED90,Plasmodium berghei [24],1 mg/kg
same,EC50,MRC5,31000 nM
same,Activity,Plasmodium berghei [25],99.9%
same,Activity,Plasmodium berghei [26],98%
same,EC50,Plasmodium falciparum [27],0.8 nM
same,Tmax,[28],0.5 h
same,Activity,Plasmodium berghei [29],90%
same,half-life,[30],2.9 h
same,Survival,Plasmodium berghei [31],8 days
same,CLH,[32],1 mL/min/g
same,Survival,Plasmodium berghei [33],7 days
same,EC50,Plasmodium falciparum [34],39 nM
same,EC50,Plasmodium falciparum [35],0.6 nM
same,solubility kinetic,[4],230 µM
